One compound from ChEMBL document CHEMBL4680118, “Cerpegin-derived furo[3,4-c]pyridine-3,4(1H,5H)-diones enhance cellular response to interferons by de novo pyrimidine biosynthesis inhibition” (Eur J Med Chem, 2020) can be followed below.

Structures are written as SMILES. Activity calls are given as the source filed them. No cut-off for these calls is given here.

Holding throughout (type): cell-based
For assay [1], the target named is T1, Dihydroorotate dehydrogenase (quinone), mitochondrial (Homo sapiens, UniProt Q02127). As to the kind of experiment: Inhibition of DHODH in human HEK293 cells transfected with ISRE-luciferase reporter gene assessed as increase in 250 IU/ml IFN-alpha stimulated […] mRNA expression at 80 uM measured after 16 hrs by RT-qPCR analysis relative to control. An outline of the steps:
(§1)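 ISRE-Luc HEK cells co-treated with increasing IFN-α concentrations and DMSO or compound (80 µM) for 16 h. Total RNA extracted from 2×10^5 cells with DNase step; qPCR 35 cycles. CT values normalized to RPL13A and unstimulated controls (2^-ΔΔCT), expressed as fold change versus DMSO alone. Three independent experiments; two-way ANOVA with Bonferroni.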

The target in assay [2] is T1, Dihydroorotate dehydrogenase (quinone), mitochondrial. As to the kind of experiment: Inhibition of DHODH in human HEK293 cells assessed as effect on intracellular purine level measured after 24 hrs by HPLC coupled spectrophotometry. In short, it runs like this:
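HEK-293 cells plated at 1×10^6 per well, treated 24 h later with compound (80 µM final) or DMSO for 24 h. Pellets deproteinized with 6% perchloric acid, neutralized with Na2CO3, analysed by C18 HPLC at 45°C with ion-pair phosphate/MeOH gradient, detected at 254 nm against reference nucleoside calibration curves. Normalized to viable cell number and DMSO controls.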

For assay [3] the target is unchanged. As to the kind of experiment: Inhibition of DHODH in human HEK-293 cells transfected with ISRE-luciferase reporter gene assessed as increase in IFN-alpha mediated cellular response at 80 uM in presence of uridine measured after 24 hrs by luciferase reporter gene assay. The conditions noted are these: HEK293. In short, it runs like this: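 ISRE-Luc HEK-293 cells exposed to increasing IFN-α concentrations with DMSO or compound (80 µM), supplemented with uridine (125 µM) or with 3 mM orotate or DHO. Reporter luciferase read after 24 h, normalized to DMSO + IFN-α 250 IU/ml. Means ± SD of three independent experiments; two-way ANOVA.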

Assay [4] shares this target. As to the kind of experiment: Inhibition of DHODH in human HEK293 cells transfected with ISRE-luciferase reporter gene assessed as increase in 250 IU/ml IFN-alpha stimulated PKR mRNA expression at 80 uM measured after 16 hrs by RT-qPCR analysis relative to control. An outline of the steps: as §1
Assay [5] has the same target. The assay can be described thus: Inhibition of DHODH in human HEK293 cells transfected with ISRE-luciferase reporter gene assessed as increase in 30 IU/ml IFN-alpha stimulated PKR mRNA expression at 80 uM measured after 16 hrs by RT-qPCR analysis relative to control. An outline of the steps:
as §1

The target is the same in assay [6]. As to the kind of experiment: Inhibition of DHODH in human HEK293 cells transfected with ISRE-luciferase reporter gene assessed as increase in 30 IU/ml IFN-alpha stimulated IFIT2 mRNA expression at 80 uM measured after 16 hrs by RT-qPCR analysis relative to control. An outline of the steps:
as §1

T1 sequence (Q02127 whole entry): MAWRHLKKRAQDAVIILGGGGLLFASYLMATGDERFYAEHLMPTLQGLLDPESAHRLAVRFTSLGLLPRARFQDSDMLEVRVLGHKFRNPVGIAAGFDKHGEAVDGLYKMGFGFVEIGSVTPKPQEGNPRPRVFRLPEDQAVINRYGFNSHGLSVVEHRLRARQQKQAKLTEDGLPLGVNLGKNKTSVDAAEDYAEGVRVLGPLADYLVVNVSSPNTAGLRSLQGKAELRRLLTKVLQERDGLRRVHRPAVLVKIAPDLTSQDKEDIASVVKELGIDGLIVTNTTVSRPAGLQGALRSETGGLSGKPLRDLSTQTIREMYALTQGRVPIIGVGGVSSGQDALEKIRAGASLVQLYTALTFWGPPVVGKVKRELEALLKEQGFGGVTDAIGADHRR

In the case of `O=C1OC2(CCCCC2)c2ccn(C3CC3)c(=O)c21`, the fold change (FC) in assay [1] amounted to 143; in assay [4], 4; in assay [5], 2; in assay [6], 26. Further, the result in assay [2] and in assay [3] was inactive.
